Published values of several laboratories.
Compare with care: the assays were run in different laboratories.
Target: Mitogen-activated protein kinase kinase kinase 20 (MAP3K20, Homo sapiens, UniProt Q9NYL2)

| Structure (SMILES) | observed | method | concentration | remaining binding |
| --- | --- | --- | --- | --- |
| N[C@@H]1CCN(c2nccc(-c3cnn4ncccc34)n2)C1 | binding |  | 1 µM | 100% |
| COc1cnc(Nc2cccc(S(N)(=O)=O)c2)nc1N1CCN(c2ccccc2)CC1 | binding | competition with immobilised ligand | 1 µM | 100% |
| O=C(Nc1c[nH]nc1C(=O)NC1CCNCC1)c1cc(F)cc(F)c1 | binding | competition with immobilised ligand | 1 µM | 100% |
| C[C@H]1CCN(c2nccc(-c3cnn4ncccc34)n2)C1 | binding |  | 1 µM | 97% |
| O=C(O)[C@@H]1[C@@H](Cn2nnc3ccccc3c2=O)CC[C@H]1C(=O)c1ccc(OCCC2CCOCC2)cc1 | cell-free assay | competition with immobilised ligand | 1 µM | 91% |
| O=C(NCCCN1CCOCC1)c1ccc(Nc2ncc(Cl)c(-c3ccc(Cl)s3)n2)cc1 | binding | competition with immobilised ligand | 1 µM | 69% |
| c1cnn2ncc(-c3ccnc(N4CCC45COC5)n3)c2c1 | binding |  | 1 µM | 100% |
| CNC(=O)[C@@H]1CC[C@@H](n2c(-c3ccc4cnccc4c3)nc3ccc(C(=O)NCc4cccc(C(N)=O)c4)cc32)C1 | binding | competition with immobilised ligand | 1 µM | 100% |
| Cc1cnn2ncc(-c3ccnc(N(C)C)n3)c2c1 | binding |  | 1 µM | 95% |
| O=C(c1ccc(Nc2nccc(-c3cc4ccccc4s3)n2)cc1)N1CCC(N2CCCC2)CC1 | binding | competition with immobilised ligand | 1 µM | 69% |
| C[C@@H](c1cccc(C#N)c1)n1cc(Cl)cc(C(N)=O)c1=N | cell-free assay | competition with immobilised ligand | 1 µM | 71% |
| COc1ccnn2ncc(-c3ccnc(N(C)C)n3)c12 | binding |  | 1 µM | 100% |
| O=c1nc(-c2ccccn2)sc2ccccc12 | binding | competition with immobilised ligand | 1 µM | 87% |
| COc1ncc2cc3ccccc3nc2c1C#N | cell-free assay | competition with immobilised ligand | 5 µM | 80% |
| O=C(NCc1ncc(C(F)(F)F)cc1Cl)c1ccc2c(c1)C1(CCS(=O)(=O)CC1)[C@H](C1CC1)N2S(=O)(=O)c1ccc(F)cc1 | cell-free assay | competition with immobilised ligand | 1 µM | 100% |
| C[C@@H](c1ccc(-n2cnc3c(N)ncnc32)cc1)N1CCc2nn(C)c(Cc3ccccc3)c2C1=O | binding | competition with immobilised ligand | 0.1 µM | 58% |
| CO[C@@H](C)c1c(Nc2ccc([C@@H](N(C)C(=O)C3CCS(=O)(=O)CC3)C(F)(F)F)cc2)cnc2cc(Cl)nn12 | cell-free assay | competition with immobilised ligand | 1 µM | 100% |
| c1cncc(-c2cccc(Nc3nccc(NC4CCCCC4)n3)c2)c1 | binding | competition with immobilised ligand | 10 µM | 93% |
| CS(=O)(=O)NCC[C@H](NC(=O)c1cncc2c1cnn2-c1ccc(F)cc1)c1ccnc(S(C)(=O)=O)c1 | cell-free assay | competition with immobilised ligand | 1 µM | 88% |
| O=C(c1ccc(Nc2ncc(Cl)c(-c3cc4ccccc4s3)n2)cc1)N1CCC(N2CCCC2)CC1 | binding | competition with immobilised ligand | 1 µM | 48% |
| Cc1c(NC(=O)c2cc(C(N)=O)nc3cc(F)ccc23)c(C(F)(F)F)nn1Cc1ccc(C#N)cc1 | cell-free assay | competition with immobilised ligand | 1 µM | 100% |
| CC1CCCN1c1nccc(-c2cnn3ncccc23)n1 (stereo not shown) | binding |  | 1 µM | 100% |
